# Screening data as filed in PubChem BioAssay.
# Shown are actives, neighbours in structure and some others; about 3% of the full set was active somewhere.
# MC4R antag cAMP = antagonists of human melanocortin 4 receptor (MC4R); MC4R-expressing cells, MTII-stimulated cAMP, LANCE TR-FRET; inhibition, % at 6.5 µM; 360,000 compounds, 0.48% hits;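 active means inhibition above its plate's cutoff, the mean of tested wells on that plate plus 3 SD, cut at about 29% in these data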
#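 System – human MC4R-expressing U2OS cells · Also added – Melanotan II · Dosing – one concentration, 6.5 µM nominal · Timing – 30-min compound, 1-h challenge, 1-h detection, room temperature · Measured by – Eu-cAMP/anti-cAMP TR-FRET, emission 671 nm · Replicates – singlicate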
# MC4R ag barr = human MC4R agonism via beta-arrestin; U2OS MC4R beta-arrestin complementation, luminescence; percent of melanotan II response, DMSO zero; P32245; 360,000 compounds, 0.98% hits; activation, % at 8.9 µM;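 active means activation above a per-plate cutoff, the mean activation of sample wells on that plate plus 3 SD, cut at about 8% in these data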
# PfGluPho inh = PfG6PD (Plasmodium falciparum) enzyme inhibition | PfGluPho enzyme, NADPH resazurin-diaphorase fluorescence | inhibition, % at 20 µM | 350,000 compounds, 0.78% hits | AID 504690;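 active means inhibition reaching at least a set limit at 20 µM in the primary screen, cut at about 59% in these data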
# B2AR ag = activates human beta-2 adrenergic receptor causing internalization | Am2.2-beta2AR cells, FAP receptor internalization, flow cytometry | response, % (concentration not given with the values) | P07550 | 340,000 compounds, 0.43% hits;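 active means response above a set limit, near 3 SD of response in nonfluorescent compounds, cut at about 42% in these data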
# ABHD5-PLIN5 inh = blocks binding of human ABHD5 to perilipin-5; inhibition, % at 4 µM; 360,000 compounds, 0.78% hits; Split G. princeps luciferase complementation, luminescence, 4 h;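 active means inhibition above the mean inhibition across every tested compound plus 3 SD, cut at about 22% in these data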
# Target sequence (Q00G26 whole entry, looked up): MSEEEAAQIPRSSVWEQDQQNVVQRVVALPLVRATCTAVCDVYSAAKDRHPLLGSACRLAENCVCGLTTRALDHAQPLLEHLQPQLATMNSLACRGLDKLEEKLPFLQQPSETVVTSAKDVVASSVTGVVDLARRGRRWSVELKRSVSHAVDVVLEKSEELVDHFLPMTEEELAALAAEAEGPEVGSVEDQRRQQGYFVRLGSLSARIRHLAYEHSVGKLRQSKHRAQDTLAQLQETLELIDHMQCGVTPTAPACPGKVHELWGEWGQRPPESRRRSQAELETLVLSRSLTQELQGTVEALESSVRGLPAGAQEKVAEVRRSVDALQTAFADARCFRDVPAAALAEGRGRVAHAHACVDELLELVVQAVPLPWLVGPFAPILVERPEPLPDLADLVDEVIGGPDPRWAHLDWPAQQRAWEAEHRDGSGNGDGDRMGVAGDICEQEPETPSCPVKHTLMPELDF
# Target sequence (Q8WTS1 whole entry, looked up): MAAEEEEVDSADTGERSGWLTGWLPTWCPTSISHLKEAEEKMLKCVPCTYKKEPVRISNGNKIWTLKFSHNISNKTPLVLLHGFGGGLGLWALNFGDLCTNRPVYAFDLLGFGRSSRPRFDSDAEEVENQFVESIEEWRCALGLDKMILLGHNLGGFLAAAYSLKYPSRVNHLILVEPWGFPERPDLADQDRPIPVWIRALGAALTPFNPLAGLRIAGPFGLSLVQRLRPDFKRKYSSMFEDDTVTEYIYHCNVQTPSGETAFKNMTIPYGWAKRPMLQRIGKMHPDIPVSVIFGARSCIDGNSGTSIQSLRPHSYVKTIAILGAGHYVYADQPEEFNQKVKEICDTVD
# ABHD5-PLIN5 conf = ABHD5-PLIN5 interaction inhibition, confirmed | biochemical ABHD5-PLIN5 interaction, luminescence | 2,200 compounds, 67% hits | inhibition, % at 4 µM | AID 651612 | shares compounds with ABHD5-PLIN5 inh; in the data active means inhibition above about 23%
# HNF4 counter = active in HNF4 split-luciferase counter-screen for ABHD5-PLIN5 inhibitors; HNF4 dimerization, luminescence, biochemical; 2,200 compounds, 77% hits; shares compounds with ABHD5-PLIN5 inh; inhibition, % at 4 µM;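 active means mean inhibition across replicate wells exceeding the computed hit threshold, cut at about 13% in these data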;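 further: light from luciferase halves that rejoin when HNF4 fusion proteins dimerize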
# A number is an active result; - = inactive; . = not tested or not shown.
SMILES,MC4R antag cAMP,MC4R ag barr,PfGluPho inh,B2AR ag,ABHD5-PLIN5 inh,ABHD5-PLIN5 conf,HNF4 counter
COc1ccc(/C=C/C(=O)c2cc(F)ccc2OC(=O)c2ccccc2OC)cc1OC,-,-,-,-,62.7,77.6,59.9
C=C(C)C(O)Cc1c(OC)ccc(C(=O)/C=C/c2ccc(O)cc2)c1O (configuration not stated),-,-,-,-,-,.,.
COc1ccccc1NC(=O)Cn1ncc2c1-c1ccccc1OC2,-,-,-,-,-,.,.
CC(C)C(Cl)=NOC(=O)Nc1ccc(S(N)(=O)=O)cc1,-,-,-,-,28.9,68.5,87.2
Oc1cc(NCCN2CCOCC2)cc2cccnc12,-,-,-,-,51.0,-,-
Cc1[nH]c2ccccc2c(=O)c1C(=O)/C=C/c1ccccc1,-,-,-,-,31.7,63.1,55.5
COc1ccc(/C=C/C(=O)NCc2ccc3c(c2)OCO3)cc1OC,-,-,-,-,96.2,-,-
Cc1cc(C)c(S(=O)(=O)N2CCN(C(=O)C3CCCO3)CC2)c(C)c1 (configuration not stated),-,-,-,-,-,.,.
Cc1c(NS(=O)(=O)c2cccc(C(=O)NCc3ccco3)c2)c(=O)n(-c2ccccc2)n1C,-,-,-,-,25.2,-,14.3
CN(C)CCNC(=O)C1(C)Cc2c(-c3cccc(C(F)(F)F)c3)ccnc2O1 (configuration not stated),-,-,.,.,-,.,.
CC(C)c1nnc(NC(=O)CS(=O)(=O)Cc2ccccc2)s1,-,-,-,-,-,.,.
COc1nc(Cl)cn(-c2ccc(C)cc2)c1=O,-,-,-,-,-,.,.
CCC(C)(C)NC(=O)C(c1cccc(OC)c1OC)N(Cc1ccc(OC)cc1)C(=O)CCC(=O)Nc1cc(C)on1 (configuration not stated),-,-,-,-,-,.,.
CCOc1ccc(/C=N/Nc2ccc(C(F)(F)F)cc2[N+](=O)[O-])cc1O,-,-,-,-,-,.,.
CCN(c1ccccc1)S(=O)(=O)c1cc(C(=O)NCc2ccco2)ccc1C,-,-,-,-,26.9,-,13.6
C[C@@H]1CN([C@@H](C)CO)C(=O)c2cc(-c3ccccc3F)cnc2O[C@H]1CN(C)Cc1cccc(F)c1,-,-,-,.,-,.,.
CCCCCNC(=O)C(c1ccc(-c2ccccc2)cc1)n1c(=O)c(-c2cc3ccccc3[nH]2)nc2ccccc21 (configuration not stated),.,.,.,.,-,.,.
CCCCCCCCCc1conc1C(=O)/C=C/c1ccco1,.,.,.,.,25,26,21
COc1ccc(Oc2ccc(/C=C/C(=O)c3ccc(O)cc3)cc2[N+](=O)[O-])cc1,-,-,-,-,27.6,80.4,65.1
CC[N+]1(C)CCC(O)(/C=C/c2ccccc2)C(C(=O)/C=C/c2ccccc2)C1 (configuration not stated),-,-,-,-,45.1,93.0,109.3
CN1CCN(C2=Cc3ccccc3Sc3cc(F)ccc32)CC1,-,-,-,-,23.3,-,-
CC(=O)N(C1CC(C)C(C#N)(C#N)C1(C#N)C#N)N(C)C (configuration not stated),-,-,-,-,23.7,51.8,94.8
Cn1cnc([N+](=O)[O-])c1S(=O)(=O)Oc1ccc(Cl)cc1,-,-,-,-,73.0,85.3,104.5
CC(C)(C)NC(=O)C(c1cccc2ccccc12)n1c(=O)c(-c2ccco2)nc2ccccc21 (configuration not stated),.,.,.,.,67.3,68.8,13.3
C=CCc1cc(/C=C/c2nc(O)c([N+](=O)[O-])c(=O)[nH]2)cc(OC)c1O,-,-,-,-,27,42,32
SMILES,MC4R antag cAMP,MC4R ag barr,PfGluPho inh,B2AR ag,ABHD5-PLIN5 inh,ABHD5-PLIN5 conf,HNF4 counter
C=CCOc1ccccc1C(=O)/C=C1/C(=O)Nc2ccccc21,-,-,-,-,84.6,95.3,96.6
NC(=O)COc1ccc(C(=O)/C=C2/C(=O)Nc3ccccc32)cc1,-,-,-,-,53.9,55.5,88.9
COc1ccc(S(=O)(=O)N(C(C)=O)c2ccc3oc(=O)sc3c2)cc1,-,-,-,-,28.7,-,16.4
CCCCCc1cc(=O)oc2c(C(CCN(CC)CC)c3cc(OC)c(OC)c(OC)c3)c(OC)cc(OC)c12 (configuration not stated),-,-,-,44.5,27.2,-,-
CCCCNc1c(-c2ccc(-c3cccc(Cl)c3)cc2)nc2ccccn12,-,-,-,-,-,.,.
O=C(NNC(=O)c1ccccc1O)c1cc2ccccc2o1,-,-,-,-,-,.,.
Cn1cc(C(=O)N/N=C/C(Br)=C/c2ccccc2)ccc1=O,-,-,-,-,27.3,-,75.2
CC(CCc1ccccc1)NC(=O)c1ccc(NC(=O)c2ccccc2)cc1 (configuration not stated),-,-,-,-,-,.,.
O=C(Nc1ccc(CSc2ccccc2)cc1)c1ccco1,-,-,-,-,-,.,.
O=C(CN1N=C(c2ccc(Cl)cc2)CCC1=O)NCCN1CCc2ccccc2C1,-,-,-,-,-,.,.
COc1cc(C(C2C(=O)CC(C)(C)CC2=O)C2C(=O)CC(C)(C)CC2=O)ccc1OC(C)=O,-,-,-,-,25.5,36.6,33.3
Cc1ccccc1/C=C1\C(=O)Nc2ccc(F)cc21,-,-,-,-,-,.,.
NC(=O)C1CCN(CC(=O)Nc2ccccc2N2CCOCC2)CC1,-,-,-,-,-,.,.
COc1ccccc1C1CC(=O)Oc2ccc(C(C)(C)C)cc21 (configuration not stated),-,-,-,-,-,.,.
CC1(C)CC(=O)C=C(NC2=CC3OC(c4ccccc4)OCC3OC2=O)C1 (configuration not stated),-,-,-,-,62.9,85.1,93.8
O=C(NC1CC(=O)N(c2cccc(F)c2)C1)C(=O)c1c[nH]c2ccccc12 (configuration not stated),-,-,-,-,-,.,.
CCOC(=O)c1ccc(N2CSC3=C(C#N)C(c4cccs4)CC(=O)N3C2)cc1 (configuration not stated),-,-,-,-,-,.,.
